According to ChEMBL document CHEMBL4689842, “EUbOPEN Chemogenomics Library wave 1” (2021):
Several values for one entry are separate records, joined by “and”; a condition that tells them apart may be missing. Equal values may be shown once.

Tested on: Fibroblast
Test: Multiplex assay against human fibroblast
Format: toxicity, cell-based
How it was run: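 Tubulin, mitochondrial-mass and membrane-permeability phenotypes are per cents of healthy-nucleus cells. Cells were gated by CellPathfinder machine learning into Hoechst high-intensity objects or normal cells, normal cells into healthy, pyknosed or fragmented nuclei, and pyknosed cells into mitotic or apoptotic. Before that, live cells stained at seeding with Hoechst33342, BioTracker Green Microtubule Cytoskeleton Dye, MitoTracker Red and Annexin V Alexa Fluor 680 were imaged on a CQ1 microscope at 37°C and 5% CO2 after compound addition.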

[1] = 12 h, 1 µM, compound concentration 1 uM, replicate 1
[2] = 12 h, 1 µM, compound concentration 1 uM, replicate 2
[3] = 12 h, 10 µM, compound concentration 10 uM, replicate 1
[4] = 12 h, 10 µM, compound concentration 10 uM, replicate 2
[5] = 24 h, 1 µM, compound concentration 1 uM, replicate 1
[6] = 24 h, 1 µM, compound concentration 1 uM, replicate 2
[7] = 24 h, 10 µM, compound concentration 10 uM, replicate 1
[8] = 24 h, 10 µM, compound concentration 10 uM, replicate 2
[9] = 48 h, 1 µM, compound concentration 1 uM, replicate 1
[10] = 48 h, 1 µM, compound concentration 1 uM, replicate 2
[11] = 48 h, 10 µM, compound concentration 10 uM, replicate 1
[12] = 48 h, 10 µM, compound concentration 10 uM, replicate 2

SMILES: CCC1=C[C@@H]2C[N@](C1)Cc1c([nH]c3ccccc13)[C@@](C(=O)OC)(c1cc3c(cc1OC)N(C)[C@H]1[C@@](O)(C(=O)OC)[C@H](OC(C)=O)[C@]4(CC)C=CCN5CC[C@]31[C@@H]54)C2.O=C(O)C(O)C(O)C(=O)O.O=C(O)C(O)C(O)C(=O)O [VINORELBINE TARTRATE]
- Population Apoptotic (%) [1]: 63% and 65%
- Population Fragmented Nuclei (%) [1]: 27% and 51%
- Population Healthy Nuclei (%) [1]: 48% and 34%
- Population Hoechst High Intensity Objects (%) [1]: 16% and 26%
- Population Mitochondria Different-Phenotype (%) [1]: 14% and 9%
- Population Mitotic Cells (%) [1]: 36% and 34%
- Population Normal (%) [1]: 83% and 73%
- Population Pyknosed Nuclei (%) [1]: 23% and 14%
- Population Tubulin-Different-Phenotype (%) [1]: 8% and 4%
- Total Cell Count [1]: 151 and 452
- Population Apoptotic (%) [2]: 100% and 80%
- Population Fragmented Nuclei (%) [2]: 79% and 75%
- Population Healthy Nuclei (%) [2]: 18% and 15%
- Population Hoechst High Intensity Objects (%) [2]: 44% and 38%
- Population Membrane Permeable-Phenotype (%) [2]: 22% and 0%
- Population Mitochondria Different-Phenotype (%) [2]: 0%
- Population Mitotic Cells (%) [2]: 0% and 20%
- Population Normal (%) [2]: 55% and 61%
- Total Cell Count [2]: 86 and 94
- Population Apoptotic (%) [3]: 67% and 68%
- Population Fragmented Nuclei (%) [3]: 46% and 27%
- Population Healthy Nuclei (%) [3]: 39% and 50%
- Population Hoechst High Intensity Objects (%) [3]: 18%
- Population Membrane Permeable-Phenotype (%) [3]: 6% and 4%
- Population Mitochondria Different-Phenotype (%) [3]: 13% and 6%
- Population Mitotic Cells (%) [3]: 32% and 31%
- Population Normal (%) [3]: 81%
- Population Pyknosed Nuclei (%) [3]: 13% and 22%
- Population Tubulin-Different-Phenotype (%) [3]: 3%
- Total Cell Count [3]: 353 and 227
- Population Apoptotic (%) [4]: 50% and 60%
- Population Fragmented Nuclei (%) [4]: 59% and 69%
- Population Healthy Nuclei (%) [4]: 31% and 24%
- Population Hoechst High Intensity Objects (%) [4]: 32% and 26%
- Population Membrane Permeable-Phenotype (%) [4]: 17% and 0%
- Population Mitochondria Different-Phenotype (%) [4]: 17% and 10%
- Population Mitotic Cells (%) [4]: 50% and 40%
- Population Normal (%) [4]: 67% and 73%
- Population Pyknosed Nuclei (%) [4]: 8% and 6%
- Population Tubulin-Different-Phenotype (%) [4]: 13% and 0%
- Total Cell Count [4]: 107 and 111
- Population Apoptotic (%) [5]: 73% and 63%
- Population Fragmented Nuclei (%) [5]: 54% and 33%
- Population Healthy Nuclei (%) [5]: 31% and 50%
- Population Hoechst High Intensity Objects (%) [5]: 25% and 18%
- Population Mitochondria Different-Phenotype (%) [5]: 8% and 7%
- Population Mitotic Cells (%) [5]: 26% and 36%
- Population Normal (%) [5]: 74% and 81%
- Population Pyknosed Nuclei (%) [5]: 13% and 16%
- Population Tubulin-Different-Phenotype (%) [5]: 4% and 3%
- Population Fragmented Nuclei (%) [6]: 76% and 77%
- Population Healthy Nuclei (%) [6]: 20% and 15%
- Population Hoechst High Intensity Objects (%) [6]: 44% and 34%
- Population Mitochondria Different-Phenotype (%) [6]: 22% and 9%
- Population Mitotic Cells (%) [6]: 100% and 40%
- Population Normal (%) [6]: 55% and 65%
- Population Pyknosed Nuclei (%) [6]: 2% and 6%
- Population Tubulin-Different-Phenotype (%) [6]: 22% and 9%
- Total Cell Count [6]: 77 and 110
- Population Apoptotic (%) [7]: 77% and 75%
- Population Fragmented Nuclei (%) [7]: 48% and 27%
- Population Healthy Nuclei (%) [7]: 35% and 54%
- Population Hoechst High Intensity Objects (%) [7]: 26% and 19%
- Population Membrane Permeable-Phenotype (%) [7]: 5% and 4%
- Population Mitochondria Different-Phenotype (%) [7]: 9% and 2%
- Population Mitotic Cells (%) [7]: 22% and 25%
- Population Normal (%) [7]: 73% and 80%
- Population Pyknosed Nuclei (%) [7]: 15% and 18%
- Population Tubulin-Different-Phenotype (%) [7]: 3% and 1%
- Total Cell Count [7]: 394 and 248
- Population Fragmented Nuclei (%) [8]: 60% and 80%
- Population Healthy Nuclei (%) [8]: 31% and 17%
- Population Hoechst High Intensity Objects (%) [8]: 37% and 27%
- Population Membrane Permeable-Phenotype (%) [8]: 10% and 0%
- Population Mitochondria Different-Phenotype (%) [8]: 10% and 0%
- Population Normal (%) [8]: 62% and 72%
- Population Tubulin-Different-Phenotype (%) [8]: 0%
- Total Cell Count [8]: 103 and 151

SMILES: CC(C)(C)NC[C@H](O)COc1nsnc1N1CCOCC1 [TIMOLOL]
- Population Apoptotic (%) [1]: 71%
- Population Fragmented Nuclei (%) [1]: 22%
- Population Healthy Nuclei (%) [1]: 51%
- Population Hoechst High Intensity Objects (%) [1]: 14%
- Population Membrane Permeable-Phenotype (%) [1]: 14%
- Population Mitochondria Different-Phenotype (%) [1]: 1%
- Population Mitotic Cells (%) [1]: 28%
- Population Normal (%) [1]: 85%
- Population Pyknosed Nuclei (%) [1]: 25%
- Population Tubulin-Different-Phenotype (%) [1]: 25%
- Population Apoptotic (%) [2]: 100%
- Population Fragmented Nuclei (%) [2]: 5%
- Population Healthy Nuclei (%) [2]: 88%
- Population Hoechst High Intensity Objects (%) [2]: 8%
- Population Membrane Permeable-Phenotype (%) [2]: 8%
- Population Mitochondria Different-Phenotype (%) [2]: 11%
- Population Mitotic Cells (%) [2]: 0%
- Population Normal (%) [2]: 92%
- Population Pyknosed Nuclei (%) [2]: 5%
- Population Tubulin-Different-Phenotype (%) [2]: 18%
- Population Apoptotic (%) [3]: 60%
- Population Fragmented Nuclei (%) [3]: 28%
- Population Healthy Nuclei (%) [3]: 40%
- Population Hoechst High Intensity Objects (%) [3]: 14%
- Population Membrane Permeable-Phenotype (%) [3]: 33%
- Population Mitochondria Different-Phenotype (%) [3]: 0%
- Population Mitotic Cells (%) [3]: 39%
- Population Normal (%) [3]: 85%
- Population Pyknosed Nuclei (%) [3]: 31%
- Population Tubulin-Different-Phenotype (%) [3]: 47%
- Total Cell Count [3]: 105
- Population Apoptotic (%) [4]: 33%
- Population Fragmented Nuclei (%) [4]: 8%
- Population Healthy Nuclei (%) [4]: 79%
- Population Hoechst High Intensity Objects (%) [4]: 3%
- Population Membrane Permeable-Phenotype (%) [4]: 4%
- Population Mitochondria Different-Phenotype (%) [4]: 7%
- Population Mitotic Cells (%) [4]: 66%
- Population Normal (%) [4]: 96%
- Population Pyknosed Nuclei (%) [4]: 11%
- Population Tubulin-Different-Phenotype (%) [4]: 4%
- Population Apoptotic (%) [5]: 60%
- Population Fragmented Nuclei (%) [5]: 19%
- Population Healthy Nuclei (%) [5]: 53%
- Population Hoechst High Intensity Objects (%) [5]: 12%
- Population Membrane Permeable-Phenotype (%) [5]: 26%
- Population Mitochondria Different-Phenotype (%) [5]: 0%
- Population Mitotic Cells (%) [5]: 39%
- Population Normal (%) [5]: 87%
- Population Pyknosed Nuclei (%) [5]: 27%
- Population Tubulin-Different-Phenotype (%) [5]: 30%
- Population Apoptotic (%) [6]: 50%
- Population Fragmented Nuclei (%) [6]: 11%
- Population Healthy Nuclei (%) [6]: 81%
- Population Hoechst High Intensity Objects (%) [6]: 5%
- Population Membrane Permeable-Phenotype (%) [6]: 2%
- Population Mitochondria Different-Phenotype (%) [6]: 18%
- Population Mitotic Cells (%) [6]: 50%
- Population Normal (%) [6]: 94%
- Population Pyknosed Nuclei (%) [6]: 6%
- Population Tubulin-Different-Phenotype (%) [6]: 21%
- Population Apoptotic (%) [7]: 65%
- Population Fragmented Nuclei (%) [7]: 22%
- Population Healthy Nuclei (%) [7]: 49%
- Population Hoechst High Intensity Objects (%) [7]: 16%
- Population Membrane Permeable-Phenotype (%) [7]: 58%
- Population Mitochondria Different-Phenotype (%) [7]: 2%
- Population Mitotic Cells (%) [7]: 34%
- Population Normal (%) [7]: 83%
- Population Pyknosed Nuclei (%) [7]: 27%
- Population Tubulin-Different-Phenotype (%) [7]: 58%
- Total Cell Count [7]: 99
- Population Apoptotic (%) [8]: 41%
- Population Fragmented Nuclei (%) [8]: 7%
- Population Healthy Nuclei (%) [8]: 81%
- Population Hoechst High Intensity Objects (%) [8]: 2%
- Population Membrane Permeable-Phenotype (%) [8]: 3%
- Population Mitochondria Different-Phenotype (%) [8]: 5%
- Population Mitotic Cells (%) [8]: 58%
- Population Normal (%) [8]: 97%
- Population Pyknosed Nuclei (%) [8]: 11%
- Population Tubulin-Different-Phenotype (%) [8]: 4%
- Population Apoptotic (%) [9]: 64%
- Population Fragmented Nuclei (%) [9]: 29%
- Population Healthy Nuclei (%) [9]: 53%
- Population Hoechst High Intensity Objects (%) [9]: 10%
- Population Membrane Permeable-Phenotype (%) [9]: 22%
- Population Mitochondria Different-Phenotype (%) [9]: 2%
- Population Mitotic Cells (%) [9]: 35%
- Population Normal (%) [9]: 89%
- Population Pyknosed Nuclei (%) [9]: 16%
- Population Tubulin-Different-Phenotype (%) [9]: 34%
- Population Apoptotic (%) [10]: 33%
- Population Fragmented Nuclei (%) [10]: 12%
- Population Healthy Nuclei (%) [10]: 84%
- Population Hoechst High Intensity Objects (%) [10]: 15%
- Population Membrane Permeable-Phenotype (%) [10]: 14%
- Population Mitochondria Different-Phenotype (%) [10]: 1%
- Population Mitotic Cells (%) [10]: 66%
- Population Normal (%) [10]: 84%
- Population Pyknosed Nuclei (%) [10]: 3%
- Population Tubulin-Different-Phenotype (%) [10]: 23%
- Total Cell Count [10]: 106
- Population Apoptotic (%) [11]: 47%
- Population Fragmented Nuclei (%) [11]: 34%
- Population Healthy Nuclei (%) [11]: 45%
- Population Hoechst High Intensity Objects (%) [11]: 16%
- Population Membrane Permeable-Phenotype (%) [11]: 51%
- Population Mitochondria Different-Phenotype (%) [11]: 0%
- Population Mitotic Cells (%) [11]: 52%
- Population Normal (%) [11]: 83%
- Population Pyknosed Nuclei (%) [11]: 19%
- Population Tubulin-Different-Phenotype (%) [11]: 42%
- Total Cell Count [11]: 118
- Population Apoptotic (%) [12]: 33%
- Population Fragmented Nuclei (%) [12]: 16%
- Population Healthy Nuclei (%) [12]: 77%
- Population Hoechst High Intensity Objects (%) [12]: 9%
- Population Membrane Permeable-Phenotype (%) [12]: 8%
- Population Mitochondria Different-Phenotype (%) [12]: 2%
- Population Mitotic Cells (%) [12]: 66%
- Population Normal (%) [12]: 90%
- Population Pyknosed Nuclei (%) [12]: 5%
- Population Tubulin-Different-Phenotype (%) [12]: 29%
